From ChEMBL document CHEMBL1123135, “Substituent effects on the bioactivation of 2-(N-hydroxyacetamido)fluorenes by N-arylhydroxamic acid N,O-acyltransferase” (J Med Chem, 1985) come the findings set out here.

Series [1] concerns Hamster. Put plainly: Rate of methylthio adduct formation catalyzed by partially purified hamster hepatic enzyme per mg protein per 10 min. Format: ADME. To be noted: cricetinae, in vitro. A digest of the protocol:
(§1)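 Hamster liver 105000g cytosol AHAT was taken as the 35–50% ammonium sulfate fraction (2–3-fold purified). Incubation (1.0 mL, pH 6.8 sodium phosphate) held 0.8 μmol NAD⁺, 10 μmol N-acetyl-L-[¹⁴C-CH₃]methionine, 1 mg enzyme and 1 μmol hydroxamic acid, for 10 min at 37 °C in air. Ether wash and 90 °C/45 min heating were followed by benzene–alkane extraction and scintillation counting. Heat-denatured enzyme blanks were subtracted; N = 3.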

A short description of series [2]: Observed log rate of methylthio adduct formation. Format: ADME. A digest of the protocol: as §1

As to `CC(=O)N(O)c1ccc2c(c1)Cc1ccccc1-2`, in series [1], the Rate worked out at 7.5 nmol/mg/10 min. The compound also yielded a Log rate in series [2] of 0.87.

For the compound `CCCCOc1ccc2c(c1)Cc1cc(N(O)C(C)=O)ccc1-2`, in series [1], the Rate worked out at 0 nmol/mg/10 min.

As to `CC(=O)c1ccc2c(c1)Cc1cc(N(O)C(C)=O)ccc1-2`, the Rate in series [1] was 61 nmol/mg/10 min. The same compound showed a Log rate in series [2] of 1.79.

As for `CC(=O)N(O)c1ccc2c(c1)Cc1cc(F)ccc1-2`, in series [1], the Rate is 15.2 nmol/mg/10 min. In addition, the Log rate in series [2] amounted to 1.18.

For the compound `CC(=O)N(O)c1ccc2c(c1)Cc1cc(I)ccc1-2`, in series [1], the Rate is 2.4 nmol/mg/10 min. The same compound returned a Log rate in series [2] of 0.37.

Regarding `CC(=O)N(O)c1ccc2c(c1)Cc1cc(Br)ccc1-2`, in series [1], the Rate turned out to be 10.5 nmol/mg/10 min. Also, the Log rate in series [2] worked out at 1.02.

`COc1ccc2c(c1)Cc1cc(N(O)C(C)=O)ccc1-2` had a Rate in series [1] of 1.2 nmol/mg/10 min. The Log rate in series [2] is 0.09.

On to `CC(=O)N(O)c1ccc2c(c1)Cc1cc(C#N)ccc1-2`, for which the Rate in series [1] came to 24.9 nmol/mg/10 min. The compound further showed a Log rate in series [2] of 1.4.
